Assays:
Type in all cases: functional
Actinomyces naeslundii [1] = test: Antibacterial activity against Actinomyces naeslundii ATCC 12104 assessed as growth inhibition by tube dilution assay
Method in brief: (§1)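 Standard tube dilution assay, modified so that adherent cells were dispersed before cell density was read spectrophotometrically at 540 nm. The value is the minimum inhibitory concentration, given in molar units.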

Streptococcus mutans [2] = test: Antiplaque activity against wild type Streptococcus mutans 6715-13 assessed as growth inhibition of adherent cells on saliva coated bovine tooth slabs
Method in brief: (§2)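 Tooth slabs were treated with the test agents at a series of molar concentrations. The value is the lowest molar concentration (M × 10⁴) that gave >90% inhibition of growth of adherent cells, based on triplicate sets.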

Streptococcus mutans [3] = test: Antibacterial activity against wild type Streptococcus mutans 6715-13 assessed as growth inhibition by tube dilution assay; method in brief: as §1
Actinomyces viscosus [4] = test: Antiplaque activity against Actinomyces viscosus M-100-2000 assessed as growth inhibition of adherent cells on saliva coated bovine tooth slabs; method in brief: as §2
Actinomyces viscosus [5] = test: Antibacterial activity against Actinomyces viscosus M-100-2000 assessed as growth inhibition by tube dilution assay; method in brief: as §1
Actinomyces naeslundii [6] = test: Antiplaque activity against Actinomyces naeslundii ATCC 12104 assessed as growth inhibition of adherent cells on saliva coated bovine tooth slabs; method in brief: as §2

| SMILES | MIC (Actinomyces naeslundii [1]) | MIC>90 (Streptococcus mutans [2]) | MIC (Streptococcus mutans [3]) | MIC>90 (Actinomyces viscosus [4]) | MIC (Actinomyces viscosus [5]) | MIC>90 (Actinomyces naeslundii [6]) |
| --- | --- | --- | --- | --- | --- | --- |
| N=C(NCCCCCCNC(=N)NC(=N)Nc1ccc(Cl)cc1)NC(=N)Nc1ccc(Cl)cc1.O=C(O)[C@H](O)[C@@H](O)[C@H](O)[C@H](O)CO | 10 µM | 10 ×10⁻⁴ M | 10 µM | >10 ×10⁻⁴ M | 10 µM | >100 ×10⁻⁴ M |
| CCCCCC(CC)CNC(=N)NC(=N)NCCCCNC(=N)NC(=N)NCC(CC)CCCCC.Cl (stereo not given) | 10 µM | 100 ×10⁻⁴ M | 10 µM | 10 ×10⁻⁴ M | 10 µM | 0.5 ×10⁻⁴ M |
| CCCCCCCCCNC(=N)NC(=N)NCCCCNC(=N)NC(=N)NCCCCCCCCC.Cl | 10 µM | 70 ×10⁻⁴ M | 100 µM | 10 ×10⁻⁴ M | 10 µM | 1 ×10⁻⁴ M |
| CCCCCCCCNC(=N)NC(=N)NCCCCCCNC(=N)NC(=N)NCCCCCCCC.Cl | 10 µM | 8 ×10⁻⁴ M | 10 µM | 5 ×10⁻⁴ M | 10 µM | 0.5 ×10⁻⁴ M |
| CCCCCCCNC(=N)NC(=N)NCCCCCCCCNC(=N)NC(=N)NCCCCCCC.Cl | 10 µM | >10 ×10⁻⁴ M | 10 µM | >10 ×10⁻⁴ M | 10 µM | 0.5 ×10⁻⁴ M |
| CCCCCCNC(=N)NC(=N)NCCCCCCCCCCNC(=N)NC(=N)NCCCCCC.Cl | 10 µM | 10 ×10⁻⁴ M | 10 µM | >10 ×10⁻⁴ M | 10 µM | 0.5 ×10⁻⁴ M |
| CCCCCCCNC(=N)NC(=N)NCCCCCCNC(=N)NC(=N)NCCCCCCC.Cl | 10 µM | 50 ×10⁻⁴ M | 10 µM | >10 ×10⁻⁴ M | 1 µM | 0.5 ×10⁻⁴ M |
| CCCCCCNC(=N)NC(=N)NCCCCCCCCNC(=N)NC(=N)NCCCCCC.Cl | 10 µM | 3 ×10⁻⁴ M | 10 µM | >10 ×10⁻⁴ M | 1 µM | 1 ×10⁻⁴ M |
| CCCCCCNC(=N)NC(=N)NCCCCCCNC(=N)NC(=N)NCCCCCC.Cl | 10 µM | 100 ×10⁻⁴ M | 10 µM | 0.8 ×10⁻⁴ M | 1 µM | 0.8 ×10⁻⁴ M |
| CCCCC(CC)CNC(=N)NC(=N)NCCCCCCNC(=N)NC(=N)NCC(CC)CCCC.Cl.Cl (stereo not given) [ALEXIDINE DIHYDROCHLORIDE] | 10 µM | >100 ×10⁻⁴ M | 10 µM | 0.5 ×10⁻⁴ M | 0.1 µM | 5 ×10⁻⁴ M |

From ChEMBL document CHEMBL3244297, “In vitro antiplaque properties of a series of alkyl bis(biguanides)” (1978)
